# Results: ChEMBL document CHEMBL1146139, “Design and synthesis of novel HIV-1 protease inhibitors incorporating oxyindoles as the P2'-ligands” (Bioorg Med Chem Lett, 2006)
# Key:
# [1] = biological target: Human immunodeficiency virus type 1 protease (Human immunodeficiency virus 1, UniProt Q72874); experiment: Inhibitory activity against HIV protease
# Outline: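 Enzyme inhibition constants measured against HIV-1 protease following a previously published protocol. Values are means of two determinations.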
# MT2 [2] = experiment: Antiviral activity against HIV1 IIIB strain in MT2 cells; assay type: functional, cell-based
# Outline: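 IC50 from inhibition of HIV-1 IIIb-induced cytopathogenicity in MT-2 cells. Assays run in duplicate; values are means of two or three determinations.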
# MT2 [3] = experiment: Cytotoxicity against MT2 cells; assay type: functional; conditions: Homo sapiens
Structure (SMILES),Ki [1],also measured
O=C(N[C@@H](Cc1ccccc1)[C@H](O)CN1CC=CCCC12C(=O)Nc1ccccc12)O[C@H]1CO[C@H]2OCC[C@H]21 (stereo partly specified),> 1000 nM,–
C=CCCC1(N(CC=C)C[C@@H](O)[C@H](Cc2ccccc2)NC(=O)O[C@H]2CO[C@H]3OCC[C@H]32)C(=O)Nc2ccccc21 (stereo partly specified),47 nM,–
CC1(N(Cc2ccccc2)C[C@@H](O)[C@H](Cc2ccccc2)NC(=O)O[C@H]2CO[C@H]3OCC[C@H]32)C(=O)Nc2ccccc21 (stereo partly specified),26 nM,–
O=C(N[C@@H](Cc1ccccc1)[C@H](O)CN1CCCCCC12C(=O)Nc1ccccc12)O[C@H]1CO[C@H]2OCC[C@H]21 (stereo partly specified),> 1000 nM,–
O=C(N[C@@H](Cc1ccccc1)[C@H](O)CN1CC=CCC12C(=O)Nc1ccccc12)O[C@H]1CO[C@H]2OCC[C@H]21 (stereo partly specified),126 nM,–
CC(C)CCN(C[C@@H](O)[C@H](Cc1ccccc1)NC(=O)O[C@H]1CO[C@H]2OCC[C@H]21)C1(C)C(=O)Nc2ccccc21 (stereo partly specified),7 nM,–
C=CCN(C[C@@H](O)[C@H](Cc1ccccc1)NC(=O)O[C@H]1CO[C@H]2OCC[C@H]21)C1(CC=C)C(=O)Nc2ccccc21 (stereo partly specified),5 nM,–
O=C(N[C@@H](Cc1ccccc1)[C@H](O)CN1CCCCC12C(=O)Nc1ccccc12)O[C@H]1CO[C@H]2OCC[C@H]21 (stereo partly specified),> 1000 nM,–
CC(C)CN(C[C@@H](O)[C@H](Cc1ccccc1)NC(=O)O[C@H]1CO[C@H]2OCC[C@H]21)C1(C)C(=O)Nc2ccccc21 (stereo in doubt; 3a),6 nM,"IC50 (MT2 [2]; Homo sapiens, IIIB, MT2): 300 nM; CC50 (MT2 [3]): > 10 µM"
CC(C)CN(C[C@@H](O)[C@H](Cc1ccccc1)NC(=O)O[C@H]1CO[C@H]2OCC[C@H]21)C1(C)C(=O)Nc2ccccc21 (stereo in doubt; 3b),3 nM,IC50 (MT2 [2]; mt2): 480 nM
C=CCC1(N(CC(C)C)C[C@@H](O)[C@H](Cc2ccccc2)NC(=O)O[C@H]2CO[C@H]3OCC[C@H]32)C(=O)Nc2ccccc21 (stereo in doubt; 14a),2 nM,–
C=CCC1(N(CC(C)C)C[C@@H](O)[C@H](Cc2ccccc2)NC(=O)O[C@H]2CO[C@H]3OCC[C@H]32)C(=O)Nc2ccccc21 (stereo in doubt; 14b),7 nM,–
COc1ccc2c(c1)C(C)(N(CC(C)C)C[C@@H](O)[C@H](Cc1ccccc1)NC(=O)O[C@H]1CO[C@H]3OCC[C@H]31)C(=O)N2 (stereo in doubt; 15a),102 nM,–
COc1ccc2c(c1)C(C)(N(CC(C)C)C[C@@H](O)[C@H](Cc1ccccc1)NC(=O)O[C@H]1CO[C@H]3OCC[C@H]31)C(=O)N2 (stereo in doubt; 15b),130 nM,–
CC(C)CN(C[C@@H](O)[C@H](Cc1ccccc1)NC(=O)O[C@H]1CO[C@H]2OCC[C@H]21)C1(C)C(=O)N(C)c2ccccc21 (stereo in doubt; 16a),42 nM,–
CC(C)CN(C[C@@H](O)[C@H](Cc1ccccc1)NC(=O)O[C@H]1CO[C@H]2OCC[C@H]21)C1(C)C(=O)N(C)c2ccccc21 (stereo in doubt; 16b),60 nM,–
CC(C)(C)NC(=O)[C@@H]1C[C@@H]2CCCC[C@@H]2CN1C[C@@H](O)[C@H](Cc1ccccc1)NC(=O)[C@H](CC(N)=O)NC(=O)c1ccc2ccccc2n1 [SAQUINAVIR],–,"IC50 (MT2 [2]; Homo sapiens, IIIB, MT2): 5 nM; CC50 (MT2 [3]): > 10 µM"
